In ChEMBL document CHEMBL3585289, “Potent and Selective Amidopyrazole Inhibitors of IRAK4 That Are Efficacious in a Rodent Model of Inflammation” (ACS Med Chem Lett, 2015):
pIC50: −log10 of the molar value. Values after ≈ are worked out from the molar mass of the structure shown. Active and inactive are the calls of the source. The calls are words filed in the database; no cut-off is given here.

Legend:
[1] = AUC (0 to 8 hrs) in Sprague-Dawley rat at 10 mg/kg, po administered as cassette dosing; type: ADME, organism-based; parameters: dose 10 mg/kg, time < 8 hr, route oral; settings: in vivo
[2] = molecular target: T1, Interleukin-1 receptor-associated kinase 4 (Homo sapiens, UniProt Q9NWZ3); assay: biochemical
T1 sequence (Q9NWZ3 whole entry): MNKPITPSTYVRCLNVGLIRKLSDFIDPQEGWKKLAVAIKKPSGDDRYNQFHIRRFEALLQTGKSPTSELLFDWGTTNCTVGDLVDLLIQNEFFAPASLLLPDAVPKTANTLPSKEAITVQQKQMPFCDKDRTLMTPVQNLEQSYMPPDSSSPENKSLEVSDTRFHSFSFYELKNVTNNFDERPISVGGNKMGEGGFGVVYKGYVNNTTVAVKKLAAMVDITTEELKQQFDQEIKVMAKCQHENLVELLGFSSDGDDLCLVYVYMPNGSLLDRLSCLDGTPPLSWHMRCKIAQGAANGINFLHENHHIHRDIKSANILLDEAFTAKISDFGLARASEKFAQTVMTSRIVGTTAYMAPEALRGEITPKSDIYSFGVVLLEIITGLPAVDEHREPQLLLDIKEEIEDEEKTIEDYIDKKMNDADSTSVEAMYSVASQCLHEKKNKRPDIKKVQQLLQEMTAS

[3] = molecular target: T2, Interleukin-1 receptor-associated kinase 4 (Homo sapiens) (UniProt Q9NWZ3); assay: Inhibition of recombinant human IRAK4 at 10 uM relative to control
T2 sequence (whole entry): T1 sequence (Q9NWZ3 whole entry)

[4] = Kinetic aqueous solubility of the compound in phosphate buffered saline at pH 7 at 25 degC after 24 hrs by HPLC/DAD method; type: physicochemical; settings: read-out: Kinetic_solubility
[5] = tested on: Rattus norvegicus; assay: Antiinflammatory activity in Lewis rat peritonitis model assessed as reduction of TLR2 agonist PAM2CSK4-induced IL-1beta production in plasma at 100 mg/kg, po administered 1 hr prior to PAM2CSK4 challenge measured after 3 hrs relative to vehicle-treated control; type: functional; parameters: scale not given: the % may be the effect or the level left
Method in brief: (§1)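 Female Lewis rats (n = 9) dosed by oral gavage at 100 mg/kg. One hour later, TLR2 agonist PAM2CSK4 injected intraperitoneally. Plasma collected 3 h after injection for cytokine levels and drug exposure. Cytokines expressed relative to a vehicle-only group.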

[6] = tested on: Rattus norvegicus; assay: Antiinflammatory activity in Lewis rat peritonitis model assessed as reduction of TLR2 agonist PAM2CSK4-induced IL-8 production in plasma at 100 mg/kg, po administered 1 hr prior to PAM2CSK4 challenge measured after 3 hrs relative to vehicle-treated control; type: functional; parameters: scale not given: the % may be the effect or the level left; method in brief: as §1
[7] = tested on: Rattus norvegicus; assay: Antiinflammatory activity in Lewis rat peritonitis model assessed as reduction of TLR2 agonist PAM2CSK4-induced TNF-alpha production in plasma at 100 mg/kg, po administered 1 hr prior to PAM2CSK4 challenge measured after 3 hrs relative to vehicle-treated control; type: functional; parameters: scale not given: the % may be the effect or the level left; method in brief: as §1
[8] = Fraction unbound in rat plasma at 10 uM after 6 hrs by dialysis method; type: ADME, cell-free
[9] = tested on: Pgp; assay: Activity at rat Pgp assessed as apparent permeability by cell-based assay; type: ADME; settings: not told
[10] = tested on: Rattus norvegicus; assay: Antiinflammatory activity in Lewis rat peritonitis model assessed as reduction of TLR2 agonist PAM2CSK4-induced IFN-gamma production in plasma at 100 mg/kg, po administered 1 hr prior to PAM2CSK4 challenge measured after 3 hrs relative to vehicle-treated control; type: functional; parameters: scale not given: the % may be the effect or the level left; method in brief: as §1
[11] = AUC (0 to 8 hrs) in Sprague-Dawley rat at 2 mg/kg, iv; type: ADME, organism-based; parameters: dose 2 mg/kg, time < 8 hr, route intravenous; settings: in vivo
[12] = tested on: Rattus norvegicus; assay: Antiinflammatory activity in Lewis rat peritonitis model assessed as reduction of TLR2 agonist PAM2CSK4-induced IL-6 production in plasma at 100 mg/kg, po administered 1 hr prior to PAM2CSK4 challenge measured after 3 hrs relative to vehicle-treated control; type: functional; parameters: scale not given: the % may be the effect or the level left; method in brief: as §1
[13] = tested on: Mus musculus; assay: Antiinflammatory activity in CIA-MAB-50-induced BALB/c mouse arthritis model assessed as decrease in LPS-induced paw size at 100 mg/kg, po qd administered on day 3 to 10 post LPS challenge measured on day 10 relative to vehicle-treated control; type: functional, organism-based
Method in brief: (§2)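 BALB/c female mice given arthritogenic monoclonal antibody CIA-MAB-50 (2.5 mg) on day 0, then LPS booster (25 μg i.p.) on day 3. Oral gavage once daily on days 3–10; vehicle group received methylcellulose. Paw size measured on days 0, 3, 6, 8 and 10. Study ended on day 10, and day-10 paw size was compared with vehicle.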

[14] = molecular target: T2, Interleukin-1 receptor-associated kinase 4 (Homo sapiens); settings: 1 uM
[15] = molecular target: T1, Interleukin-1 receptor-associated kinase 4; assay: Inhibition of IRAK4 in human THP1-XBlue cells assessed as suppression of TLR4 agonist LPS-induced activation of NF-kappaB preincubated for 1 hr followed by LPS challenge measured after 5 hrs by secreted embryonic alkaline phosphatase reporter gene assay; type: cell-based, THP-1
[16] = Oral bioavailability in Sprague-Dawley rat at 10 mg/kg administered as cassette dosing; type: ADME, organism-based; settings: in vivo
[17] = AUC (0 to 24 hrs) in mouse at 5 mg/kg, po; type: ADME, organism-based; parameters: dose 5 mg/kg, time < 24 hr, route oral; settings: in vivo
[18] = AUC (0 to 6 hrs) in Sprague-Dawley rat at 10 mg/kg, po administered as cassette dosing; type: ADME, organism-based; parameters: time < 6 hr, dose 10 mg/kg, route oral; settings: in vivo
[19] = tested on: Mus musculus; assay: Antiinflammatory activity in CIA-MAB-50-induced BALB/c mouse arthritis model assessed as decrease in LPS-induced paw size at 2 mg/kg, po qd administered on day 3 to 10 post LPS challenge measured on day 10 relative to vehicle-treated control; type: functional, organism-based; method in brief: as §2
[20] = molecular target: Misshapen-like kinase 1 (Homo sapiens) (UniProt Q8N4C8); assay: Inhibition of recombinant human MINK1 at 10 uM relative to control
[21] = tested on: Pgp; assay: Apparent permeability across pig LLC-PK1 cells expressing human or mouse Pgp; type: ADME, cell-based, Sus scrofa
[22] = molecular target: BDNF/NT-3 growth factors receptor (Homo sapiens) (UniProt Q16620); assay: Inhibition of recombinant human TRKB at 10 uM relative to control
[23] = Plasma concentration in PAM2CSK4 challenged Lewis rat peritonitis model at 100 mg/kg, po administered 1 hr prior to PAM2CSK4 challenge measured after 3 hrs; type: ADME, organism-based; method in brief: as §1
[24] = Drug metabolism in rat hepatocytes assessed as monooxidized metabolite formation; type: ADME, cell-based, Hepatocyte

Chain of Misshapen-like kinase 1 (Homo sapiens) (Q8N4C8 whole entry, looked up): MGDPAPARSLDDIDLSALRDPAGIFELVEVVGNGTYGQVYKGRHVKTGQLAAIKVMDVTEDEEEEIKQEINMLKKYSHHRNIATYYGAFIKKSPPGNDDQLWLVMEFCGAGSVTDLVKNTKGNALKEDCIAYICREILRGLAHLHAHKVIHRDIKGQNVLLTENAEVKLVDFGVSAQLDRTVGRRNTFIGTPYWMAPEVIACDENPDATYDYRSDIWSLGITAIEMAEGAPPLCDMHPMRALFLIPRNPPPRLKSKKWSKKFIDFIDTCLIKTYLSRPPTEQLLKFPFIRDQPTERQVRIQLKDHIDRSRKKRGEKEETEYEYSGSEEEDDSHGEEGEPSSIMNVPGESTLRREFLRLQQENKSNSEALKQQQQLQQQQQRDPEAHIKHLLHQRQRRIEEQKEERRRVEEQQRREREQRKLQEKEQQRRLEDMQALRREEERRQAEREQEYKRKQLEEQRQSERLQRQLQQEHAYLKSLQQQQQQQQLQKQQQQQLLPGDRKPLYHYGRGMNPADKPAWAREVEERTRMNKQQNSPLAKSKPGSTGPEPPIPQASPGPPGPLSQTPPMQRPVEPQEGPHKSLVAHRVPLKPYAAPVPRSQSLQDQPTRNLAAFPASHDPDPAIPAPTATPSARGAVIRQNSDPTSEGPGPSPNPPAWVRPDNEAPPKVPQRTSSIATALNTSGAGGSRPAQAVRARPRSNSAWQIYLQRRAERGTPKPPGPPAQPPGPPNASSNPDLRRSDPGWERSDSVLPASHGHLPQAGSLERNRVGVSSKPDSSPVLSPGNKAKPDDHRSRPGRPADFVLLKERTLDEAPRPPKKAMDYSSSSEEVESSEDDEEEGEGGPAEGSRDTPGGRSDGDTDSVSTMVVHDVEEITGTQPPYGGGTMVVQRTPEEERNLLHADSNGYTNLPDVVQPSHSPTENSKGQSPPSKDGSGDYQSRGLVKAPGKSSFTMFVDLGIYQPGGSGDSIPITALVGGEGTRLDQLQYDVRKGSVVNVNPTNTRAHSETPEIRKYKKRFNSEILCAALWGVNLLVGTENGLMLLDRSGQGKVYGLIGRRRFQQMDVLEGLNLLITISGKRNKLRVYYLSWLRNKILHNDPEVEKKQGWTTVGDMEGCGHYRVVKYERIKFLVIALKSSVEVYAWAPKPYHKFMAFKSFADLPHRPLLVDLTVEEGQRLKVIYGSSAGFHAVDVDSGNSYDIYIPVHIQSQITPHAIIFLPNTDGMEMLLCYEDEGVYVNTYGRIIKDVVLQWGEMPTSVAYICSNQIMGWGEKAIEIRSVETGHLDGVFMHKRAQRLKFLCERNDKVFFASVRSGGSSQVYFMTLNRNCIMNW
Chain of BDNF/NT-3 growth factors receptor (Homo sapiens) (Q16620 32-822 limits assumed): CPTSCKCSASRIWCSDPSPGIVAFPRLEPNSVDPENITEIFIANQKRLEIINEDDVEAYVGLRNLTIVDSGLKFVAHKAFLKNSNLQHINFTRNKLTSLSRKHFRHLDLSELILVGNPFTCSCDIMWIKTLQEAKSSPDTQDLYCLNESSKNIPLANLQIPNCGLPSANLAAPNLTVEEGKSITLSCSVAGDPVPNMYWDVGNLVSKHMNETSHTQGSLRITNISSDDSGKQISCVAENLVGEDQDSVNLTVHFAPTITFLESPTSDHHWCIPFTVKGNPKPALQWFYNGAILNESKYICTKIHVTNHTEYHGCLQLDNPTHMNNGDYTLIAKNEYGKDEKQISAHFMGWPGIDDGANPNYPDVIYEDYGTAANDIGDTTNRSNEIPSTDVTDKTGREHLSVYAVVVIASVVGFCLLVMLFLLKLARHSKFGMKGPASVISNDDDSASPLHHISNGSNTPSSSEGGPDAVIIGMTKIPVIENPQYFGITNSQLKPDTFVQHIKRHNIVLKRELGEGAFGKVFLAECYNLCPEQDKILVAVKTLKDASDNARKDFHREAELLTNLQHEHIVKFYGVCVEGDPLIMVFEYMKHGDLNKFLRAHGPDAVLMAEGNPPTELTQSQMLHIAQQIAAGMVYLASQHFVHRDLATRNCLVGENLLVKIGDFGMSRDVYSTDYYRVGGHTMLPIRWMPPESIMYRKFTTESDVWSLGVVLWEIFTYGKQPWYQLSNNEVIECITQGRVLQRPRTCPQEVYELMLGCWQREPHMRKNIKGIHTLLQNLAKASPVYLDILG

Row | pIC50 [2] | solubility kinetic at 24 h [4] [µM] | AUC(0-t) at 6 h [18] [µM·h] | SMILES | also measured
1 | 7.57 |  |  | Cc1ccc(-n2nc(C3CCN(S(C)(=O)=O)CC3)cc2NC(=O)c2cnn3cccnc23)nc1 | AUC(0-t) at 8 h [1]: 0.045 µM·h; inhibition [3]: > 80%
2 | 8.30 |  |  | Cc1ccc(-n2nc(N3CCN(C)CC3)cc2NC(=O)c2cnn3cccnc23)nc1 | Activity [5]: 28%; Activity [6]: 34%; Activity [7]: 32%; fraction unbound at 6 h, 10 µM [8]: 0.21; AUC(0-t) at 8 h [1]: 1.7 µM·h; Papp [9]: 32 ×10⁻⁶ cm/s; Activity [10]: 30%; AUC(0-t) at 8 h [11]: 1.29 µM·h; Activity [12]: 85%; Activity [13]: Active; inhibition [14]: > 80%; pIC50 [15]: 7.08; bioavailability [16]: 28%; AUC(0-t) at 24 h [17]: 2.3 µM·h
3 | 8.15 |  |  | Cc1ccc(-n2nc(C3CCN(C(C)C)CC3)cc2NC(=O)c2cnn3cccnc23)nc1 | 
4 | 7.70 |  |  | CS(=O)(=O)N1CCC(c2cc(NC(=O)c3cnn4cccnc34)n(-c3ccc(C4CC4)cn3)n2)CC1 | AUC(0-t) at 8 h [1]: 1.9 µM·h
5 | 7.40 |  | 11.8 | Cc1ccc(-n2nc(C3CCN(S(C)(=O)=O)CC3)cc2NC(=O)c2cnn3cccnc23)c(F)c1 | 
6 | 6.74 |  |  | Cc1cnc(-n2nc(C3CCN(S(C)(=O)=O)CC3)cc2NC(=O)c2cnn3cccnc23)nc1 | 
7 | 6.55 |  |  | CS(=O)(=O)N1CCC(c2cc(NC(=O)c3cnn4cccnc34)n(-c3ccccc3)n2)CC1 | 
8 | 7.17 | < 2 | 19.3 | Cc1ccc(-n2nc(C3CCN(S(C)(=O)=O)CC3)cc2NC(=O)c2cnn3cccnc23)cc1 | Papp [21]: 31 ×10⁻⁶ cm/s; Activity [5]: 28%; Activity [7]: 21%; Activity [10]: inactive; inhibition [22]: > 80%; Activity [12]: inactive; pIC50 [15]: 5.62; concentration at 3 h [23]: 2660 nM; inhibition [3]: > 80%
9 | 5.68 |  |  | Cc1cccc(-n2nc(C3CCN(S(C)(=O)=O)CC3)cc2NC(=O)c2cnn3cccnc23)c1 | 
10 | 8.70 |  |  | Cc1ccc(-n2nc(N3CCN(S(C)(=O)=O)CC3)cc2NC(=O)c2cnn3cccnc23)nc1 | AUC(0-t) at 8 h [1]: 8.9 µM·h
11 | 7.15 |  | 0.43 | COc1ccc(-n2nc(C3CCN(S(C)(=O)=O)CC3)cc2NC(=O)c2cnn3cccnc23)cc1 | 

More lines, now with the values behind:

Row | SMILES | pIC50 [2] | solubility kinetic at 24 h [4] [µM] | AUC(0-t) at 6 h [18] [µM·h] | also measured
12 | Cc1ccc(-n2nc(C3CCN(C)CC3)cc2NC(=O)c2cnn3cccnc23)cc1 | 6.82 | 165 (≈ 68.6 µg/mL) |  | 
13 | Cc1ccc(-n2nc(C3CCCCC3)cc2NC(=O)c2cnn3cccnc23)cc1 | 5.62 | < 2 |  | 
14 | Cc1ccc(-n2nc(-c3ccccc3)cc2NC(=O)c2cnn3cccnc23)cc1 | 6.16 | < 3 |  | 
15 | Cc1ccc(-n2nc(C3CCN(C(N)=O)CC3)cc2NC(=O)c2cnn3cccnc23)cc1 | 6.66 |  |  | 
16 | COc1ccc(-c2cc(NC(=O)c3cnn4cccnc34)n(-c3ccc(C)cc3)n2)cn1 | 6.51 | 3 (≈ 1.28 µg/mL) |  | 
17 | Cc1ccc(-n2nc(-c3ccncc3)cc2NC(=O)c2cnn3cccnc23)cc1 | 7.21 | < 2 |  | 
18 | Cc1ccc(-n2nc(C3CC3)cc2NC(=O)c2cnn3cccnc23)cc1 | 6.43 | 99 (≈ 35.5 µg/mL) | 2.37 | 
19 | CS(=O)(=O)N1CCC(c2cc(NC(=O)c3cnn4cccnc34)n(-c3ccc(C4CC4)cc3)n2)CC1 | 7.23 |  | 5.26 | 
20 | CC(C)N1CCC(c2cc(NC(=O)c3cnn4cccnc34)n(-c3ccc(C4CC4)cc3F)n2)CC1 | 7.89 |  |  | AUC(0-t) at 8 h [1]: 1.11 µM·h
21 | C[C@@H]1C[C@H]2[C@@H]3CCC4=CC(=O)C=C[C@]4(C)[C@@]3(F)[C@@H](O)C[C@]2(C)[C@@]1(O)C(=O)CO |  |  |  | Activity [19]: Active
22 | COc1ccc(-c2cc(NC(=O)c3cnn4cccnc34)n(-c3ccc(C)cc3)n2)cc1 | 6.77 | < 2 |  | inhibition [20]: > 80%; inhibition [3]: > 80%
23 | Cc1ccc(-n2nc(C3CCNCC3)cc2NC(=O)c2cnn3cccnc23)cc1 | 7.10 | 172 (≈ 69.1 µg/mL) |  | 
24 | COc1cc(-c2cc(NC(=O)c3cnn4cccnc34)n(-c3ccc(C)cc3)n2)ccn1 | 6.41 | < 2 | 1.39 | 
25 | CS(=O)(=O)N1CCC(c2cc(NC(=O)c3cnn4cccnc34)n(-c3ccc(C4CC4)cc3F)n2)CC1 | 7.07 |  |  | 
26 | Cc1ccc(-n2nc(C3CCOCC3)cc2NC(=O)c2cnn3cccnc23)cc1 | 6.39 | 24 (≈ 9.66 µg/mL) | 0.45 | 
27 | Cc1ccc(-n2nc(-c3cccnc3)cc2NC(=O)c2cnn3cccnc23)cc1 | 7.00 | < 2 | 0.44 | 
28 | CC(=O)N1CCC(c2cc(NC(=O)c3cnn4cccnc34)n(-c3ccc(C)cc3)n2)CC1 | 6.74 | 163 (≈ 72.3 µg/mL) | 0.71 | 
29 | Cc1ccc(-n2nc(C3CCN(C(C)C)CC3)cc2NC(=O)c2cnn3cccnc23)cc1 | 7.33 | 170 (≈ 75.4 µg/mL) | 0.28 | 
30 | COc1ccc(-c2cc(NC(=O)c3cnn4cccnc34)n(-c3ccc(C)cc3)n2)cc1OC | 7.36 | < 2 |  | Drug metabolism [24]: metabolite_detected
